Hits are enriched below; roughly 2.3% of the tested compounds scored in any of these assays.
FN deposit inh: fibronectin deposition inhibition; AH1F fibroblasts, Alexa488-fibronectin deposition fluorescence, overnight; inhibition, % at 12.6 µM; hit rate 0.086% among 350,000; AID 743247;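 active = mean inhibition across replicates of 30% or more, regardless of how many single replicates reach that level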;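 note: positive control wells lacked labelled fibronectin entirely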
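Schedule: 1 h cell adhesion before compound, then overnight fibronectin incubation; test system: AH1F fibroblast monolayer depositing Alexa488-labelled fibronectin into matrix; quantity: 10000 AH1F cells per well; probe or stimulus: fluorescent fibronectin at 24 nM final; signal: fluorescence, ex 485 nm, em 525 nm; evaluation: percent inhibition as loss of matrix-bound fibronectin fluorescence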
EWS-Fli block: inhibitors of EWS/Fli oncoprotein transcriptional activity. inhibition, % at 12.6 µM. AID 651661. A673 NR0B1-luciferase reporter, viability-normalised. hit rate 0.67% among 350,000;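 active = mean inhibition of at least 50% after viability correction, with every replicate also passing that limit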;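 note: firefly luciferase signal divided by Alamar Blue viability fluorescence both relative to DMSO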
PGC1a acetyl inh: PGC1a acetylation modulation, inhibitor mode; U2OS PGC1a acetylation, AlphaScreen anti-acetyl-lysine; with virally co-expressed GCN5 acetyltransferase; inhibition, % at 15.6 µM; hit rate 0.17% among 350,000; AID 651687;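 active = every replicate shows inhibition of at least 40%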;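 note: 0% = neutral control wells and 100% = positive control wells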
Env fusion inh: inhibitors of HIV Env-mediated cell fusion; HeLa-JRFL Env/CEM21 cell fusion, luciferase; AID 651610; inhibition, % at 12.3 µM; hit rate 1.1% among 360,000;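 active = mean replicate inhibition score of at least 50 and every replicate individually at or above 50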;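 note: 0% = plate neutral controls and 100% = maraviroc near 300 nM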
F508del corr: correctors of CFTR F508del function in bronchial epithelial cells. CFBE cells, YFP halide quenching; stimulated with forskolin plus potentiator P3; % fluorescence drop versus neutral controls. AID 720511. activity (quench increase), % at 7.58 µM. hit rate 0.36% among 350,000;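 active = mean added fluorescence quench of at least 8% versus neutral control, with both replicates also reaching 8%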;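 note: cells transiently co-express mutant CFTR-F508del with the halide-sensitive YFP; corrector assay measuring rescue of mutant channel to the surface after 24 h compound exposure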
PAX8 inh HTS: lowers PAX8-driven luciferase in RMG-I cells; RMG-I TPO-luciferase reporter, SteadyGlo, 24 h; inhibition, % at 12.6 µM; hit rate 1.2% among 360,000; AID 652154;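 active = mean replicate inhibition at least 60% with every replicate also reaching 60%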;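 note: luciferase light reporting Pax8 driven TPO promoter activity; plate controls were median of neutral control wells for no effect and mitoxantrone controls for full effect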
Active calls of the source: *; i = inactive; u = inconclusive; x = not tested or not shown; + = active, no number; ! = not active in a repeat; [ ] = remark or other dose.

SMILES | FN deposit inh | EWS-Fli block | PGC1a acetyl inh | Env fusion inh | F508del corr | PAX8 inh HTS
CC1CCN(c2ccccc2NC(=O)c2cc([N+](=O)[O-])ccc2N2CCOCC2)CC1 | 9 | x | 1 | 60* | 0 | 7
C[C@H]1CCCCO[C@@H](CN(C)C(=O)C2CCCCC2)[C@@H](C)CN([C@@H](C)CO)C(=O)c2cc(NC(=O)Nc3ccc(C(F)(F)F)cc3)ccc2O1 | x | 13 | -6 | 0[16.7 µM] | 10* | x
C[C@@H]1CN([C@@H](C)CO)C(=O)Cc2cc(NC(=O)Cc3ccccc3)ccc2O[C@@H]1CN(C)S(=O)(=O)c1ccc(F)cc1 | 16 | -6 | -3 | x | -2 | 10
C[C@@H]1CN([C@H](C)CO)S(=O)(=O)c2ccc(-c3ccncc3)cc2O[C@@H]1CN(C)Cc1ccc(Oc2ccccc2)cc1 | 16 | 44 | -8 | 59*[16.7 µM] | 2 | x
Cn1c(=O)oc2cc(S(=O)(=O)N3CCc4ccccc43)ccc21 | -1 | 19 | -1 | 7 | 3 | 0
O=C(Nc1nc2ccccc2[nH]1)c1cccs1 | 0 | -51 | 4 | -48 | 2 | -75
CC(C)(C)c1ccc(C2CC2C(=O)N/N=C\c2ccc[nH]2)cc1 (stereo not drawn) | -2 | 62* | 36 | 98* | 4 | 53
CC(C)OP(=O)(c1ccc(N(C)C)cc1)C(O)c1ccc(C(C)C)cc1 (stereo not drawn) | -8 | 2 | x | 74* | 1 | -13
CCCNC(=O)N(C)C[C@H]1Oc2ncc(C#CC3CC3)cc2C(=O)N([C@@H](C)CO)C[C@@H]1C | x | -12 | 2 | 3[16.7 µM] | -1 | x
O=C(CCCC(=O)OCC(Cl)=C(Cl)Cl)Nc1ccc(F)cc1 | 9 | 4 | 3 | x | -1 | 103*
O=C(NC(Nc1ncc(S(=O)(=O)c2ccc([N+](=O)[O-])cc2)s1)(C(F)(F)F)C(F)(F)F)c1ccc(Cl)cc1 | 9 | x | -13 | 144* | x | 76*
Cc1ccc(S(=O)(=O)Nc2ccc3c(c2)C(=O)N([C@@H](C)CO)C[C@H](C)[C@@H](CN(C)C(=O)Nc2cccc4ccccc24)OCCCC[C@@H](C)O3)cc1 | -2 | 19 | -19 | 2[16.7 µM] | -3 | 81*
O=C(OCn1ncc(Cl)c(Cl)c1=O)c1ccccc1Cl | + | x | x | i | x | x
Cc1ccc(-c2nc(CSCC(=O)N3CCN(C(=O)c4ccco4)CC3)c(C)o2)cc1 | 6 | -1 | 9 | 0 | 1 | 16
COC(=O)/C(=C\Nc1ccc(Cl)cc1Cl)NC(=O)c1ccc(OC)cc1 | 0 | 53* | -19 | -207 | 7 | 17
COC(=O)C1(C(=O)OC)C[C@H](c2ccc(OC)cc2)N(Cc2ccccc2OC)[C@@H]1c1cccs1 | -7 | -2 | x | 92* | -3 | -20
C[C@@H]1CCCCO[C@@H](CN(C)C(=O)Nc2ccc(C(F)(F)F)cc2)[C@@H](C)CN([C@H](C)CO)C(=O)c2cc(NC(=O)c3ccncc3)ccc2O1 | -7 | 5 | 2 | x | 0 | x
O=C(CSc1nc(=O)n2ccccc2n1)Nc1cccc2ccccc12 | -4 | 13 | 5 | u | -3 | 33
O=C(NCCCN1CCC(Cc2ccccc2)CC1)C1CC(=O)N(C2CCCCCC2)C1 (stereo not drawn) | x | x | -4 | 55* | x | x
Cc1cc(N/N=C/c2ccc(O)cc2)c2cccc(C)c2n1 | 3 | 48 | x | -10 | -13 | 13
O=C(c1ccc2c(c1)OCO2)N(CC1CCCO1)C1(C(=O)NC2CCCCC2)CCCCC1 (stereo not drawn) | -11 | x | 0 | 135* | x | -4
O=C(NCc1ccncc1)C12CC3CC(CC(Cl)(C3)C1)C2 | -8 | 2 | x | 14 | 2 | 7
O=C1[C@H](Cc2ccccc2)NCC=CC[C@H](c2ccc(Cl)cc2)N1Cc1ccc(Cl)cc1 | -5 | 17 | 1 | 110* | 2 | 13
O=C(c1[nH]c(C(F)(F)F)nc1-c1ccccc1)N1CCN(c2ccccc2)CC1 | 19 | 65* | 0 | -48 | 6 | 29
COc1ccccc1-c1ccc2c(c1)O[C@H](CN(C)S(=O)(=O)c1ccccc1)[C@H](C)CN([C@H](C)CO)S2(=O)=O | -5 | 2 | -2 | 56*[16.7 µM] | -2 | 4
SMILES | FN deposit inh | EWS-Fli block | PGC1a acetyl inh | Env fusion inh | F508del corr | PAX8 inh HTS
O=C(CCCN1C(=O)/C(=C/c2ccccc2Cl)SC1=S)NNC(=O)c1ccccc1Cl | 7 | 66* | x | 49 | x | 12
CCCN(C)C[C@@H]1Oc2cc(C#Cc3ccncc3)ccc2S(=O)(=O)N([C@H](C)CO)C[C@@H]1C | -19 | 66* | -1 | -12[16.7 µM] | -8 | x
O=c1ccc(=O)n(CCc2ccccn2)[nH]1 | 3 | 3 | x | 4 | -2 | -24
C[C@H](CO)N1C[C@H](C)[C@H](CN(C)S(=O)(=O)c2cccc(F)c2)Oc2cc(Br)ccc2S1(=O)=O | 4 | 23 | 8 | 78*![16.7 µM] | 2 | -10
C[C@H]1CN([C@@H](C)CO)C(=O)c2cc(NC(=O)Nc3ccc(F)cc3)ccc2O[C@@H]1CN(C)Cc1ccncc1 | x | -1 | -6 | -2[16.7 µM] | -4 | -7
CCN1[C@@H]2Cn3c(ccc(/C=C/c4ccccc4)c3=O)[C@H]1[C@@H](C(=O)N1CCCCC1)[C@@H]2CO | x | -1 | x | -2[16.7 µM] | x | x
Cc1ccc(-c2ccc([C@H]3[C@@H](CO)N4CCCCN(S(=O)(=O)c5cccc(C)c5)C[C@H]34)cc2)cc1 | x | 1 | -16 | x | -2 | 73*
Cn1c2ccccc2c(=O)c2ccc(C#CC3(N)CCCCC3)cc21 | 1 | -86 | x | -114 | 4 | -147
CC(C)C[C@H]1CN([C@@H](Cc2ccc(O)cc2)CN2CCC[C@@H]2CN2C(=S)NC[C@@H]2Cc2ccccc2)C(=S)N1CC1CCCCCC1 | -4 | 1 | -15 | 14 | 3 | 28
C[C@H]1CN([C@@H](C)CO)C(=O)c2cccc(NS(=O)(=O)c3ccccc3)c2O[C@H]1CN(C)C(=O)Nc1ccc2c(c1)OCO2 | x | -10 | 3 | -31[16.7 µM] | -3 | x
NC(=O)c1oc2ccccc2c1NC(=O)c1ccc(F)cc1 | 4 | -6 | 3 | -7 | 2 | 20
C[C@@H]1CN([C@H](C)CO)C(=O)c2cc(NC(=O)Cc3ccccc3)ccc2O[C@@H](C)CCCCO[C@@H]1CN(C)Cc1ccc(C(=O)O)cc1 | x | 7 | 1 | 3[16.7 µM] | -1 | -7
O=C(C[C@H]1C[C@@H]2c3cc(NS(=O)(=O)c4ccc(F)cc4)ccc3O[C@@H]2[C@H](CO)O1)N1CCCCC1 | x | 1 | -3 | 9[16.7 µM] | 1 | -1
CC1(C)Cc2ccccc2-c2nnc(SCc3ccccc3)n21 | x | -7 | -20 | x | 4 | x
CCCC#Cc1ccc2c(c1)O[C@@H](CN(C)S(=O)(=O)c1cccc(F)c1)[C@@H](C)CN([C@H](C)CO)S2(=O)=O | x | 26 | 10 | 64*[16.7 µM] | -1 | x
NS(=O)(=O)c1ccc(S(=O)(=O)N(CCc2ccccc2)Cc2ccccn2)cc1 | 0 | -1 | 15 | 14 | 8.4* | -2
CO[C@H]1CN(C)C(=O)c2cc(NC(C)=O)ccc2OC[C@@H](C)N(C(=O)c2ccncc2)C[C@H]1C | -1 | 0 | -5 | 6[16.7 µM] | 0 | x
Cc1cc(C(=O)Nc2ccc3c(c2)C(=O)N(C)[C@H]2CC[C@@H](CC(=O)NCc4ccc(-c5ccccc5)cc4)O[C@H]2CO3)no1 | -16 | 32 | x | 4[16.7 µM] | x | 91*
CC(C)(C)c1ccc(-c2noc(CCC(=O)Nc3cccnc3)n2)cc1 | -11 | 44 | -12 | 41 | 3 | 87*
COc1ccc([Si](C)(C)[C@@H]2[C@@H](CCO)O[C@]3(C(=O)N(Cc4ccccc4)c4ccc(N5C(=O)c6cccc7cccc5c67)cc43)[C@H]2C)cc1 | x | 0 | -17 | 64*[16.7 µM] | -7 | 88*
Cn1cc(/C=C(\C(=O)O)C(C(=O)O)=C2CCCCC2)c2ccccc21 | -4 | 8 | 10 | 16 | -2 | 95*
